Experimental findings from the RNAGym collection of RNA variant scans (doi:10.1126/science.aae0568) are described below.

Variants at the floor of the assay were thinned out.

The labels stand for the following.
B1: tRNA (parent)
chain: GUUCCGUUGGCGUAAUGGUAACGCGUCUCCCUCCUAAGGAGAAGACUGCGGGUUCGAGUCCCGUACGGAACG

In this series the parent is B1. As to the kind of experiment: yeast fitness relative to wild type (ratio to wild type); higher = fitter; tRNA-Arg(CCU), competitive growth, 37 C, YPD. The procedure, abridged: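 Variants of the tRNA-Arg(CCU) gene were chemically synthesised with a 3% per-site mutation rate across 69 sites and placed at the native genomic locus in Saccharomyces cerevisiae. Six parallel replicates of the pooled strains were competed in YPD at 37°C for 24 hours, and gene amplicons from the start and end populations were read by 100-nucleotide paired-end sequencing. Darwinian fitness relative to wild type was derived from changes in genotype frequencies. Genotypes required ≥ 100 starting reads, and estimates < 0.5 were set to 0.5.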
For the variant GUUCCGUUGGCGUAAUGGUAGCGCGUCUCCCGCCUAAGGACAAGACUGCGGGUUCGAGUCCCGUACGGAACG [A21G U32G G41C], the yeast fitness was no more than 0.5. On to GUUCCGUUGGCGUUAUGGUAAUGCAUCUCCCUCCUAAGGAGAAGACUGCGGGUUGGAGUUCCGUACGCAACG [A14U C22U G25A C55G C60U G68C], for which the yeast fitness was no more than 0.5.

For GUUCCGUUGGCGUAAUGGUAACGCGUCUCCCUCCUAAGGAGAAGACUGCGGGUUCGAGUCGCGUUCGGAACG [C61G A65U], the yeast fitness was found to be 0.651. The result for GUUCCGUUGGCGUAAAGGUAACGCGUCACCCUCCUAAGGAGAAGUCUGAGGGUUCGAGUCCCGUAUGGAACG [U16A U28A A45U C49A C66U] reads no more than 0.5; that for GUUCCGUUGGCGUAAUGGUAAUGGGUCUCCCUCCUAAGGAGAAGACUGCGGGUUCGAGUCCCGUACGGCACG [C22U C24G A69C], 0.539.

For GUUACGUUGGCGUAAUGGUAACGCGUCUCCCUCCCAAGGAGAAGACUGCGGGUUCGAGUCCCGGACGGAACG [C4A U35C U64G], the yeast fitness was no more than 0.5. The result for GUUCCGUUGGCCUAAUGGUAACGCGCCUCCCUCCUAAGGAGAAGACUGCGGGUUCGAGUCCCGUACGGAACG [G12C U26C] reads 0.859; that for GUACCGUUGGCGUAAUGGUAACGCGUCUCCCUCCUAAGGAGAAGACUGCGGGUUCGAGUCCCGUACGGCACG [U3A A69C], 0.919. In the case of GUUCCGUUGGCGUAAUGGUAACGCGUCUCCCUCCUAAGGAGAAGACUGCGGGUUUGAGUCCCGUAGGGACCG [C55U C66G A70C] it was no more than 0.5; in that of GUUCCGGUGGCGUAAUGGUGACGCGUCUCCCUCCUAAGGAGAAGACUGCGGGUUCGAGUCCCGUACGGAACG [U7G A20G], 0.872; in that of GUUUCGUUGCCGUAAUGGUAACGCGUCUCCCUCCCAAGGAAAAGACUGCGGGUUCGAGUCCGGUACGGAUCG [C4U G10C U35C G41A C62G A70U], no more than 0.5.

With GUUCCGUUGGCGUAAUGGUAACGCGUCUCCCUCCUAAGGAGUAGACUGCGGGUUCGAGUCCCGUACUGAACG [A42U G67U], the yeast fitness was 0.813. The result for GUUCCGUUCGCGUAAUGGUAACGCGUCUCACUCCUAAGGAGAAGACUGCGGGUUCGAGUUCCGUACGGAACG [G9C C30A C60U] reads 0.655; that for GUUCCGUUGGCGUAAUGGUAACGCGUCUCCCUCCUACGGAAAAGACUGCGGGUUCGAGUCCCGUACGGACCG [A37C G41A A70C], no more than 0.5; that for GUUCCGUUGGCGAAAUGGUAACGCGUGUCCCUCCUAAGGAGAAGCCUGCGGGUUCGAGUCCCGUACGGAACG [U13A C27G A45C], 0.743.

As for GUUUCGUUGGCGUAAUGGUAACGCAUCUCCCUCCUAAGGAGAAGACUGCGGGUUCGAGUCCCGUACGGCACG [C4U G25A A69C], the yeast fitness stood at 0.761. The result for GUUCCGUUGGCGAAAUGGUUACGUGUCUCCCUCCUAGGGAGAAGACUGCGGGUUCGAGGCCCGUACGGAACG [U13A A20U C24U A37G U59G] reads no more than 0.5.

For the variant GUUCCGUUCGCGUAAUGGUAACGGGUCUCCCUCCUAAGGAGAAGACUGCGGGUUCGAGUCCCGUCCGGAACG [G9C C24G A65C], the yeast fitness was no more than 0.5. The result for GUUCCGUUGGCGUAAUGGUAUCGAGUCUCCCUCCUAAGGAGAAGACUGCGGGUUCGAGUCCCGUACGGGACG [A21U C24A A69G] reads no more than 0.5; that for GUUCCGUUGGCCUAAUGGUAACGCGUCUCCCUCCUAAGGGGAAGACUGCGGGUUCGAGUCCCGUACGGAGCG [G12C A40G A70G], 0.567. In the case of GUUCCGUUGGCGUAAUGGUAACGCGUCUCCCUCCUAAGGAGAAGACUGCGGGUUCGAGCCCCGUUCGGAACG [U59C A65U] it was 0.96; in that of GUUCCGUUGGCGUAAUGGUAUUGCGUCUCCCUCCUAAGAAGAAGAUUGCGGGUUCGAGUCCUGUACGGAACG [A21U C22U G39A C46U C62U], no more than 0.5. The result for GUUCCGUUGGCGUAACGGUAACGCGUCUCCCUCCUAAGGAGAAAACUGCGGGUCCCAGUCCCGUACGGAACG [U16C G44A U54C G56C] reads 0.558; that for GUUCCGUUGGCGUAAUGGUAACGGGUCUCCCUCCUAAGGACAAGACUGCGGGUUCGAGUCCCGUACGGAACG [C24G G41C], 0.582; that for GUACCGUUGGCGUAAUGGUAACACGUCUCCCUCCUAAGGAGAAGACUGCGGGUUCGAGUCCCGUACGGCACG [U3A G23A A69C], 0.571. GUUCCGAUGGCGUAAUGGUAACGCGUCUCCCUCCUAAGGAGAAGACUGCGGGUUCGAGUCCCGUCCGGAACG [U7A A65C]: the yeast fitness came to 0.917. Regarding GUUUCGUUGGCGUAAUGGUAACGCGUCUCCCUCCUAAGGAGAAGACUGCGGGUUCGCGUCUCGUACGGAUCG [C4U A57C C61U A70U], the yeast fitness was no more than 0.5. On to GUUCUGUUGGCGUAAUGGUAGCGCGUCUCCCUCCUAAGGAGAAGACUGCGGGUUCGAGUCCCGUACGGAACG [C5U A21G], for which the yeast fitness worked out at 0.981. The result for GUUCGGUUGGUGUAAUGGUAACGCGUCUCCCUCCUACGGAGAAGACUGCGGGUUCGAGUCCCGCACGGAACG [C5G C11U A37C U64C] reads 0.609; that for GUUUCGUUGGCGUAAUGGUAACGCGUCUCCCUCCUAAGGAGAAGGCUGCGGGUUCGAGUCGCGUCCGGAUCG [C4U A45G C61G A65C A70U], no more than 0.5; that for GUUCCGUUGGCGUAAUGGUAACGCGUCUCCCUCCUAAGGACAAGACUGCGGGUUCGAGUCCCGUACGGAACG [G41C], 0.967. In the case of GUCCCGUUGGCGUAAUGGUAACGCGUCUCCCUCCUAAGGAGAAGACUGCGGGCUCGAGUCCCGUACGGAACG [U3C U53C] it was 0.78.

For GUUCCGUUGGCGUAAUGGUAAUGCGUCUCCCUCCUAAGGAGAAGACUGGGGGAUCGAGUCCCCUACGGAACG [C22U C49G U53A G63C], the yeast fitness was 0.609. For GUUCCGUUGGCGUAAUGGUAUCGCGUCUCGCUCCUAAGGAGAAGACUGCGGGUUCGAGUCUCGUACGGAACG [A21U C30G C61U], the yeast fitness was no more than 0.5.

For the variant GUUCCGUUGCCGUAAUGGUAACGCGUCUCGCUCCUAAGGAGAAGACUGCGGGUUCGAGGCCCGUAAGGAACG [G10C C30G U59G C66A], the yeast fitness was no more than 0.5. In the case of GUUCCGUUGGCGUAAUGGUAACGCGUCUCCAUCCUAAGGAGAAGACCGCGGGUUCGAGUCCCGUACGGUACG [C31A U47C A69U], the yeast fitness was no more than 0.5.

With GUUCCGGUGCCGUAAUGGUAAGGCGUCUCCCUCCUAAGGAGAAGACUGCGGGUUAGAGUCCCGUACGGAACG [U7G G10C C22G C55A], the yeast fitness was no more than 0.5.

On to GUUGUGUUGGCGUAAUGGUAACGCGUCUCCCUCCUAAGGAGAACACUGCGGGUUCGAGUCCCGUACUGAACG [C4G C5U G44C G67U], for which the yeast fitness is no more than 0.5.
